Assay results as given in ChEMBL document CHEMBL1149790, “Synthesis of some novel thiourea derivatives obtained from 5-[(4-aminophenoxy)methyl]-4-alkyl/aryl-2,4-dihydro-3H-1,2,4-triazole-3-thiones and evaluation as antiviral/anti-HIV and anti-tuberculosis agents” (Eur J Med Chem, 2008).
Converted amounts (≈) assume the structure as drawn.

How the values were obtained:
[1] = Cytotoxicity against human HeLa cells; assay type: cell-based
Outline: (§1)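 Uninfected cell cultures exposed to test compounds alongside antiviral assays; minimum cytotoxic concentration (MCC) = concentration causing a microscopically detectable alteration of cell morphology.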

[2] = system: Vesicular stomatitis virus; assay: Antiviral activity against vesicular stomatitis virus in human HeLa cells assessed as inhibition of virus-induced cytopathogenicity; assay type: functional
Outline: (§2)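 Confluent cell monolayers (E6SM, HEL, HeLa or Vero, per line) inoculated with 100 CCID50 virus; 1 h adsorption, residual virus removed, then incubated with compound at 400, 200, 100 … µg/ml. Cytopathicity scored once complete in untreated virus controls; MIC = concentration inhibiting virus-induced cytopathicity.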

Coxsackievirus B4 [3] = assay: Antiviral activity against Coxsackie virus B4 in human HeLa cells assessed as inhibition of virus-induced cytopathogenicity; assay type: functional; conditions: Enterovirus B; outline: as §2
[4] = system: Respiratory syncytial virus; assay: Antiviral activity against respiratory syncytial virus in human HeLa cells assessed as inhibition of virus-induced cytopathogenicity; assay type: functional; outline: as §2
[5] = Cytotoxicity against human E6SM cells; assay type: cell-based; conditions: E6SM cells; outline: as §1
[6] = Cytotoxicity against human HEL cells assessed as alteration of cell morphology; assay type: cell-based; outline: as §1
Human alphaherpesvirus 1 [7] = assay: Antiviral activity against HSV1 KOS in human E6SM cells assessed as reduction of virus-induced cytopathogenicity; assay type: functional; conditions: Human alphaherpesvirus 1, KOS; outline: as §2
Human alphaherpesvirus 1 [8] = assay: Antiviral activity against HSV1 KOS in human HEL cells assessed as reduction of virus-induced cytopathogenicity; assay type: functional; conditions: Human alphaherpesvirus 1, KOS; outline: as §2
Human alphaherpesvirus 2 [9] = assay: Antiviral activity against HSV2 G in human E6SM cells assessed as reduction of virus-induced cytopathogenicity; assay type: functional; conditions: Human alphaherpesvirus 2, G; outline: as §2
Human alphaherpesvirus 2 [10] = assay: Antiviral activity against HSV2 G in human HEL cells assessed as reduction of virus-induced cytopathogenicity; assay type: functional; conditions: Human alphaherpesvirus 2, G; outline: as §2
[11] = system: Vesicular stomatitis virus; assay: Antiviral activity against in Vesicular stomatitis virus in human E6SM cells assessed as reduction of virus-induced cytopathogenicity; assay type: functional; outline: as §2
[12] = system: Vesicular stomatitis virus; assay: Antiviral activity against in Vesicular stomatitis virus in human HEL cells assessed as reduction of virus-induced cytopathogenicity; assay type: functional; outline: as §2
Human alphaherpesvirus 1 [13] = assay: Antiviral activity against thymidine kinase deficient and acyclovir resistant HSV1 KOS in human E6SM cells assessed as reduction of virus-induced cytopathogenicity; assay type: functional; conditions: Human alphaherpesvirus 1, KOS; outline: as §2
Human alphaherpesvirus 1 [14] = assay: Antiviral activity against thymidine kinase deficient and acyclovir resistant HSV1 KOS in human HEL cells assessed as reduction of virus-induced cytopathogenicity; assay type: functional; conditions: Human alphaherpesvirus 1, KOS; outline: as §2
Vero = assay: Cytotoxicity against african green monkey Vero cells; assay type: cell-based; conditions: chlorocebus sabaeus; outline: as §1
Coxsackievirus B4 [15] = assay: Antiviral activity against Coxsackie virus B4 in african green monkey Vero cells assessed as reduction of virus-induced cytopathogenicity; assay type: functional; conditions: Enterovirus B; outline: as §2
Punta Toro virus = assay: Antiviral activity against Punta Toro virus in african green monkey Vero cells assessed as reduction of virus-induced cytopathogenicity; assay type: functional; outline: as §2
Human alphaherpesvirus 3 [16] = assay: Antiviral activity against TK+ VZV OKA infected HEL cells assessed as reduction in virus plaque formation; assay type: functional, organism-based; conditions: Human alphaherpesvirus 3, OKA
Human alphaherpesvirus 3 [17] = assay: Antiviral activity against TK- VZV 07/1 infected HEL cells assessed as reduction in virus plaque formation; assay type: functional, organism-based; conditions: Human alphaherpesvirus 3, 07/1, HEL
Human respirovirus 3 = assay: Antiviral activity against Parainfluenza 3 virus in african green monkey Vero cells assessed as reduction of virus-induced cytopathogenicity; assay type: functional; outline: as §2
[18] = system: Mammalian orthoreovirus 1; assay: Antiviral activity against Reo virus 1 in african green monkey Vero cells assessed as reduction of virus-induced cytopathogenicity; assay type: functional; outline: as §2
Sindbis virus = assay: Antiviral activity against Sindbis virus in african green monkey Vero cells assessed as reduction of virus-induced cytopathogenicity; assay type: functional; outline: as §2
[19] = Cytotoxicity against human HEL cells assessed as reduction of cell growth; assay type: cell-based
Outline: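 HEL cells; CC50 = compound concentration reducing cell growth by 50%.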

[20] = system: Human immunodeficiency virus 1; assay: Antiviral activity against HIV1 3B in human MT4 cells assessed as protection against virus-induced cytopathogenicity by MTT assay; assay type: functional, organism-based; parameters: Activity: concentration or dose not given beside the values
Outline: (§3)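 MT-4 cells at 6 × 10⁵ cells/ml infected with HIV-1 IIIB or HIV-2 ROD at 100–300 CCID50; compounds in serial five-fold dilutions, triplicate mock- and virus-infected wells. MTT viability read at 540 and 690 nm after 5 days, median OD of three wells; EC50 = 50% protection from viral cytopathic effect.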

[21] = system: Human immunodeficiency virus 2; assay: Antiviral activity against HIV2 ROD in human MT4 cells assessed as protection against virus-induced cytopathogenicity by MTT assay; assay type: functional, organism-based; parameters: Activity: concentration or dose not given beside the values; outline: as §3
[22] = Cytotoxicity against human MT4 cells by MTT assay; assay type: cell-based
Outline: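 Mock-infected MT-4 cells (6 × 10⁵ cells/ml) with serial five-fold compound dilutions in triplicate; MTT reduction read at 540 and 690 nm after 5 days, median OD of three wells; CC50 = concentration reducing OD540 of mock-infected control by 50%.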

Human betaherpesvirus 5 [23] = assay: Antiviral activity against human cytomegalovirus AD169 infected HEL cells assessed as reduction in virus plaque formation; assay type: functional, organism-based; conditions: Human betaherpesvirus 5, AD169, HEL
Human betaherpesvirus 5 [24] = assay: Antiviral activity against human cytomegalovirus Davis infected HEL cells assessed as reduction in virus plaque formation; assay type: functional, organism-based; conditions: Human betaherpesvirus 5, Davis

| Compound | MCC [1] | MIC [2] | MIC (Coxsackievirus B4 [3]) | MIC [4] | MCC [5] | MCC [6] | MIC (Human alphaherpesvirus 1 [7]) | MIC (Human alphaherpesvirus 1 [8]) | MIC (Human alphaherpesvirus 2 [9]) | MIC (Human alphaherpesvirus 2 [10]) | MIC [11] | MIC [12] | MIC (Human alphaherpesvirus 1 [13]) | MIC (Human alphaherpesvirus 1 [14]) | Activity (Vero) | MIC (Coxsackievirus B4 [15]) | MIC (Punta Toro virus) | EC50 (Human alphaherpesvirus 3 [16]) | EC50 (Human alphaherpesvirus 3 [17]) | MIC (Human respirovirus 3) | also measured |
| --- | --- | --- | --- | --- | --- | --- | --- | --- | --- | --- | --- | --- | --- | --- | --- | --- | --- | --- | --- | --- | --- |
| O=c1[nH]c(=O)n([C@H]2C[C@H](O)[C@@H](CO)O2)cc1/C=C/Br [BRIVUDINE] | ≥ 400 µg/mL | > 400 µg/mL | > 400 µg/mL | > 400 µg/mL | > 400 µg/mL | > 400 µg/mL | 0.0768 µg/mL (≈ 0.231 µM) | 0.0768 µg/mL (≈ 0.231 µM) | 80 µg/mL (≈ 240 µM) | 80 µg/mL (≈ 240 µM) | > 400 µg/mL | > 400 µg/mL | > 400 µg/mL | > 400 µg/mL | > 400 µg/mL | > 400 µg/mL | > 400 µg/mL | 0.02 µg/mL (≈ 0.06 µM) | 25 µg/mL (≈ 75 µM) | > 400 µg/mL | MIC [18]: > 400 µg/mL; MIC (Sindbis virus): > 400 µg/mL |
| Nc1nc2c(ncn2COCCO)c(=O)[nH]1 [ACYCLOVIR] | – | – | – | – | > 400 µg/mL | > 400 µg/mL | 0.384 µg/mL (≈ 1.71 µM) | 0.384 µg/mL (≈ 1.71 µM) | 0.384 µg/mL (≈ 1.71 µM) | 0.384 µg/mL (≈ 1.71 µM) | > 400 µg/mL | > 400 µg/mL | 48 µg/mL (≈ 213 µM) | 48 µg/mL (≈ 213 µM) | – | – | – | – | – | – | CC50 [19]: 200 µg/mL (≈ 888 µM) |
| C=CCNC(=S)Nc1ccc(OCc2n[nH]c(=S)n2-c2ccccc2)cc1 | 400 µg/mL | > 80 µg/mL | > 80 µg/mL | > 80 µg/mL | > 400 µg/mL | > 400 µg/mL | 240 µg/mL (≈ 604 µM) | 240 µg/mL (≈ 604 µM) | 240 µg/mL (≈ 604 µM) | 240 µg/mL (≈ 604 µM) | 240 µg/mL (≈ 604 µM) | 240 µg/mL (≈ 604 µM) | 240 µg/mL (≈ 604 µM) | 240 µg/mL (≈ 604 µM) | 400 µg/mL | 48 µg/mL (≈ 121 µM) | > 80 µg/mL | > 100 µg/mL | > 100 µg/mL | > 80 µg/mL | Activity [20]: 1.5%; IC50 ([20]; Human immunodeficiency virus 1, 3B, MT4): > 92.3 µg/mL; Activity [21]: 0.5%; IC50 ([21]; Human immunodeficiency virus 2, ROD, MT4): > 103 µg/mL; CC50 [22]: 107 µg/mL (≈ 269 µM); EC50 (Human betaherpesvirus 5 [23]): > 100 µg/mL; EC50 (Human betaherpesvirus 5 [24]): > 100 µg/mL; MIC [18]: > 80 µg/mL; MIC (Sindbis virus): > 80 µg/mL; CC50 [19]: > 50 µg/mL |
